Compound activity deposited in PubChem BioAssay by Johns Hopkins Ion Channel Center.
RGS4 pot: RGS4 potentiation or activation; 0.92% of 310,000 active; HEK293 M3R/inducible RGS4, carbachol calcium flux Fluo4; hits give low values; AID 463111; B-score at 10 µM;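 active = B-score of the integrated calcium signal more than 4 SD below the library mean, with starting fluorescence not abnormally high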;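 note: negative B-score means reduced calcium response which marks RGS4 activation or potentiation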
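System – HEK293 FlpIn-TREx cells, stable M3R, doxycycline-inducible RGS4 · Reagent – ECmax carbachol challenge · Times – compound preincubation 20 min at room temperature before agonist · Technique – Fluo4 fluorescence kinetic imaging of calcium · Measure – B score of integrated Fluo4 ratio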
RGS4 inh: inhibitors of human RGS4; P49798; HEK293 M3R/RGS4 inducible, Fluo-4 calcium flux; hits give high values; triggered by carbachol at its EC20; B-score at 10 µM; 0.45% of 310,000 active; AID 463165;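 active = B-score, a plate-corrected calcium signal, over three deviations above library mean, with baseline fluorescence within five deviations of library mean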;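 note: RGS4 expression induced by doxycycline in cells with stable M3 receptor; B-score is computed from the integrated fluorescence ratio over baseline after carbachol; higher B-score means a larger calcium signal and so more RGS4 inhibition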
Target sequence (P49798 whole entry, looked up): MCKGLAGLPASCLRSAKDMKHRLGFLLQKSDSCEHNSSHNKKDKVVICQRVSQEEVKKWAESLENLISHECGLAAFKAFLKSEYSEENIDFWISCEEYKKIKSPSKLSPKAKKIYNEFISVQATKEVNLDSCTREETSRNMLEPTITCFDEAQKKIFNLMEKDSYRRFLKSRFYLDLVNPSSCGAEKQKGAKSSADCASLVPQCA
MrgX1 PAM: human MrgX1 positive allosteric modulation, primary screen; MrgX1-HEK293, Fluo-4 calcium flux, FDSS; hits give high values; AID 588675; Q96LB2; 0.63% of 310,000 active; B-score at 10 µM;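 active = plate-corrected calcium response at least 3 library SD above typical, normal starting fluorescence, not activating the receptor alone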;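 note: compound read alongside a low EC10 to EC30 dose of BAM8-22 agonist; peak minus trough fluorescence over baseline measured at the second addition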
Target sequence (Q96LB2 whole entry, looked up): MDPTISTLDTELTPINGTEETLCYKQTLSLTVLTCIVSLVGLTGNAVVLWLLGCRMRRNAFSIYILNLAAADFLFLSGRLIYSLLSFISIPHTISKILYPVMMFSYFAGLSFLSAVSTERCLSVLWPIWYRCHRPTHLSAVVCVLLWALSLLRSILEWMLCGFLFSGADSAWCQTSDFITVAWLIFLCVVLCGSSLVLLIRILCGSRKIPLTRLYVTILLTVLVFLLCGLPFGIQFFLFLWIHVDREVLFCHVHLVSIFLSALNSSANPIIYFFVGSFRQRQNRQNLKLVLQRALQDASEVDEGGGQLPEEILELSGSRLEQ
MrgX1 ag: activates human MrgX1 receptor signaling. MrgX1-HEK293 cells, Fluo-4 calcium fluorescence, agonist mode; hits give high values. B-score at 10 µM. 0.44% of 310,000 active. Q96LB2;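 active = calcium response B-score plate-corrected fluorescence ratio at least 3 library SD, with starting fluorescence B-score inside 5 SD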
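times = overnight plating, then 30 min 37 °C plus 30 min room-temperature dye loading | assay system = stable human MrgX1 HEK293 cell line | input = fifteen thousand cells per well | signal = kinetic calcium dye fluorescence, Fluo-4 NW | dosing = compound delivered in addition one of three | read-out = B-scored fluorescence response ratio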
Kir21 inh: blocks the mouse Kir2.1 inward-rectifier potassium channel; 0.85% of 310,000 active; HEK293-Kir2.1, FluxOR thallium flux fluorescence; hits give low values; B-score at 10 µM; P35561;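 active = fluorescence ratio B-score at or below minus 3 SD of library scores, with starting-brightness B-score within 2 SD, cut at about -4.2 in these data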;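 note: channel flux triggered by added potassium and thallium sulfate stimulus; B-score of peak minus minimum fluorescence over baseline after thallium stimulus; more negative B-score means stronger Kir2.1 block with less thallium influx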
MrgX1 antagonist: human MrgX1 receptor antagonism, primary screen; MRGX1-HEK293 calcium flux, Fluo-4, BAM8-22 antagonism; hits give low values; B-score at 10 µM; 1.3% of 310,000 active; AID 588676;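 active = calcium-response B-score plate-corrected more than 3 library SD below zero, starting fluorescence within 5 deviations, no agonist response on first addition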;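 note: peak minus trough fluorescence over baseline after final BAM8-22 challenge near maximal dose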
Numbers stand for hits; - = inactive; . = no result given; ! = a repeat was not active. Shown are actives, neighbours in structure and some others; about 4.1% of the full set was active somewhere.

SMILES | RGS4 pot | RGS4 inh | MrgX1 PAM | MrgX1 ag | Kir21 inh | MrgX1 antagonist
CCn1nc(C)c(/C=N/NC(=O)c2ccoc2C)c1C | - | - | - | - | - | -5.6
N#CC1=C(N)SC(N)=C(C#N)C1c1cccc(O)c1 | - | - | - | 39 | - | -
COc1ccc(Cl)cc1C(=O)NNC(=S)NC(=O)c1cc(-c2ccc(Cl)cc2)nc2ccccc12 | -8.4 | - | - | - | - | -7.3
COc1cccc(-n2nnnc2S(C)(=O)=O)c1 | - | - | - | 48 | - | -
Cc1cccc(NC(=S)NCC(C)CSc2ccc(Cl)cc2)c1 (stereo unspecified) | - | - | - | - | - | -6.4
Cc1ccc2nc(-c3ccccc3)c(CC(=O)O)c(C(=O)O)c2c1 | - | - | - | - | - | -
O=C(NC1CCCC1)C(c1ccccc1)N(Cc1ccco1)C(=O)Cc1cccs1 (stereo unspecified) | - | - | - | - | - | -
COc1ccc(C2c3ccc(O)cc3Oc3ncn4nc(-c5ccccn5)nc4c32)cc1 (stereo unspecified) | - | - | - | - | - | -
CCOc1ccc2[nH]c(=O)c(CN(Cc3ccco3)Cc3nnnn3Cc3ccccc3)cc2c1 | - | - | - | - | - | -
O=C(N/N=C/c1cccc2ccccc12)c1n[nH]c2c1CCCC2 | - | - | - | - | - | -
CCCCCCCCSc1nnc(CSc2nc3nc(C)cc(C)n3n2)o1 | -8.32 | - | - | - | - | -
C=CCc1ccccc1OCC(O)CN1CCN(Cc2ccc3c(c2)OCO3)CC1 (stereo unspecified) | - | - | - | - | -4.6! | -
O=C(Oc1cccc2cccnc12)c1ccco1 | - | - | - | - | - | -
CC(C)CNS(=O)(=O)c1ccc(CCC(=O)N2CCCC2)cc1 | - | - | - | - | - | -
COc1cc(-c2nc(C(=O)NC3CCN(Cc4ccccc4)CC3)cc3c2[nH]c2ccccc23)cc(OC)c1OC | - | - | - | - | - | -
COc1ccc(C)cc1Nc1n[n+](-c2ccccc2)c(-c2cc(OC)c(OC)cc2Br)s1 | - | - | - | - | -6 | -
CCOC(=O)c1c(CSC(=N)N)n(-c2ccccc2)c2cc(Br)c(OC(C)=O)cc12 | - | - | - | - | -4.45 | -
COc1ccc(C2=NS(=O)(=O)N(C)C(C(=O)NC3CCCC3)=C2)cc1 | - | - | - | - | - | -
CN1CCN(C(=O)c2cc(-c3cccc(Cl)c3)on2)CC1 | - | - | - | - | - | -
Cc1ccc(-c2csc3ncnc(NCCC(=O)O)c23)cc1 | - | - | - | - | - | -
COc1ccc(C(=O)N2CCN=C2SCc2cccnc2)cc1OC | - | - | - | - | - | -
Cc1cccc([N+](=O)[O-])c1NC(=O)CN(Cc1ccccc1)Cc1ccccc1 | -8.6 | - | - | - | - | -
COc1ccccc1CNC(=O)c1sccc1-c1ccccc1 | - | - | - | - | -6.6 | -
COc1cccc(CC(=O)NNC(=O)c2ccc3c(c2)OCO3)c1 | - | - | - | - | - | -
CC(C)CC(=O)C1=C(O)C(=O)N(Cc2ccccc2)C1c1ccccc1 (stereo unspecified) | - | - | 12.2 | - | - | -
SMILES | RGS4 pot | RGS4 inh | MrgX1 PAM | MrgX1 ag | Kir21 inh | MrgX1 antagonist
O=C(N/N=C/c1c[nH]c2ccc(Br)cc12)c1ccc2c(c1)OCO2 | - | - | - | 45 | - | -
Fc1ccc(CN2CCCN(Cc3nc(-c4ccc5c(c4)OCO5)no3)CC2)cc1 | - | - | - | - | -6.8 | -
CN(C)CCCn1cnc2c(c1=N)C(c1ccccc1)c1ccc3ccccc3c1O2 (stereo unspecified) | - | - | - | - | -7.25 | -
Cc1ccc(S(=O)(=O)Nc2ccccc2C(O)c2ccccc2)cc1 (stereo unspecified) | - | - | - | - | -5.01 | -
CC#CC[N+](C)(C)CCCCCCCCCCCC | - | - | - | - | -5 | -
Cc1ccc([N+](=O)[O-])c(OCCn2cnc3ccccc32)c1 | - | - | 10 | - | - | -
COc1ccc(C(=O)C2=NN(C(C)=O)CC2c2ccco2)cc1 (stereo unspecified) | - | - | - | - | - | -
COc1ccc(NC(=O)C(Cl)=C(Cl)Cl)cn1 | - | - | . | . | - | .
CC1CCCN(C(=O)CN2C(=O)C(C)Oc3ccccc32)C1 (stereo unspecified) | - | - | - | - | - | -
O=C1CCCN1S(=O)(=O)c1ccc(F)cc1 | - | - | - | - | - | -
O=C(c1cccs1)N(CCO)Cc1cc2cc3c(cc2[nH]c1=O)OCCO3 | - | - | . | . | - | .
O=S(Cc1cc(Sc2ccccc2)nc(-c2ccccc2)n1)c1ccccc1 (stereo unspecified) | - | - | 10 | - | - | -
CN(C)CCCNC(=O)/C(=C/c1ccc(-c2ccc([N+](=O)[O-])cc2)o1)NC(=O)c1ccccc1 | - | - | - | - | - | -5.7
COc1ccccc1N1CCN(C(=O)C(Cc2ccccc2)NC(=O)C2CCCCC2)CC1 (stereo unspecified) | - | - | - | - | - | -
Cc1cc(N)n(Cc2ccc(Cl)cc2)n1 | - | - | - | - | - | -
CCOC(=O)c1c(-c2ccccc2)oc2ccc(OCC(O)CNCCN(C)C)cc12 (stereo unspecified) | -7.6 | - | - | - | -5.2 | -
CCNC(=O)COC(=O)/C=C/c1cccs1 | - | - | - | - | - | -
O=S(=O)(Nc1nc2ccccc2s1)c1cc(F)ccc1F | - | - | - | - | - | -
Cc1cccc(C(=O)NCC(=O)N2CCCC2)c1 | - | - | - | - | - | -
O=C(CSc1ncnc2nc[nH]c12)Nc1ccccc1C(F)(F)F | - | - | - | - | - | -
Cc1oc2c(cc(NS(=O)(=O)c3ccc(C(C)C)cc3)c3ccccc32)c1C(=O)O | -8.6 | - | - | - | - | -
CCOC(=O)Cn1c(COc2ccccc2OC)[n+](C)c2ccccc21 | - | - | - | - | - | -
O=C(C1CCN(Cc2ccc(OCc3ccccc3)cc2)CC1)N1CCCC1 | - | - | - | - | - | -
c1ccc(-c2ncnc3cc4n(c23)CCC4)cc1 | - | - | - | - | - | -
CSC1=C(C#N)C(c2ccccc2Cl)C2=C(N1)c1ccccc1C2=O (stereo unspecified) | - | - | - | 32 | - | -
COc1ccc(S(=O)(=O)N2CCCC2)cc1C(C)C | - | - | - | - | - | -
Cc1cccc(NC(=O)C23CCC(C)(/C(=N/O)C2)C3(C)C)c1 (stereo unspecified) | - | - | - | - | - | -5.8
COc1ccc(CNCCC(c2ccc(OC(C)C)cc2)c2ccccc2OC)cc1OC (stereo unspecified) | - | - | - | - | - | -
CCN(CC(=O)Nc1ccc2c(c1)OCCO2)C(=O)C(C)Oc1ccc(Cl)cc1 (stereo unspecified) | - | - | - | - | - | -
